The source made the active and inactive calls. No cut-off for these calls is given here.
Tests used:
[1] = system: P388; experiment: Antitumor activity against mouse P388 cells allografted in mouse assessed as increase in life span at 0.6 mg/kg/day, ip administered from day 1 to day 9 relative to untreated control; format: functional; conditions: route intraperitoneal
Procedure, shortened: (§1)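 P388 ascites implanted ip in mice, 10 animals per group. Sulfate salts given ip either daily on days 1-9 or as a single dose on day 1. Median life span was calculated using all deaths and survivors. Percent increase in life span was taken over untreated controls. The highest nontoxic dose was noted.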

[2] = system: P388; experiment: Antitumor activity against mouse P388 cells allografted in mouse assessed as increase in life span at 4 mg/kg/day, ip after 1 day; format: functional; conditions: 24 h, route intraperitoneal; procedure, shortened: as §1
[3] = system: B16; experiment: Antitumor activity against mouse B16 cells allografted in B6D2F1 mouse assessed as mean survival time at 0.389 mg/kg/day, ip administered on day 5, 9 and 13 (reference value: 20.0 days); format: functional; conditions: route intraperitoneal
Procedure, shortened: (§2)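 Male B6D2F1 mice implanted ip on day 0 with 0.25 mL of a 20% (w/v) B16 melanoma brei. Alkaloid sulfate salts given ip on days 1, 5, 9 or on days 5, 9, 13, groups of 10, against 30 untreated controls. Read-outs: median survival time with range of individual deaths, and percent increase in life span, with survivors counted on day 56.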

[4] = system: B16; experiment: Antitumor activity against mouse B16 cells allografted in B6D2F1 mouse assessed as increase in life span at 0.648 mg/kg/day, ip administered on day 5, 9 and 13 measured for 56 days relative to untreated control; format: functional; conditions: route intraperitoneal; procedure, shortened: as §2
[5] = Toxicity in ip dosed mouse allografted with mouse p388 cells after 1 day; format: organism-based; conditions: in vivo, read-out: MNTD; procedure, shortened: as §1
[6] = system: P388; experiment: Antitumor activity against mouse P388 cells allografted in mouse assessed as survival at 2.7 mg/kg/day after 1 day; format: functional, organism-based
Procedure, shortened: (§3)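 P388 ascites implanted ip in mice; sulfate salts dosed either daily or as a single dose on day 1, 10 animals per group. Survivors per total were recorded, median life span was calculated using all deaths and survivors, and percent increase of life span was reported.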

[7] = system: B16; experiment: Antitumor activity against mouse B16 cells allografted in B6D2F1 mouse assessed as mean survival time at 3 mg/kg/day, ip administered on day 1, 5 and 9 (reference value: 20.0 days); format: functional; conditions: route intraperitoneal; procedure, shortened: as §2
[8] = system: P388; experiment: Antitumor activity against mouse P388 cells allografted in mouse assessed as survival at 4 mg/kg/day after 1 day; format: functional, organism-based; procedure, shortened: as §3
[9] = Antitumor activity against mouse Gardner lymphosarcoma cell allografted in mouse at 0.1 to 0.35 mg/kg/day, ip; format: functional; conditions: route intraperitoneal
Procedure, shortened: (§4)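 Sulfate salts given ip on days 1-9 against ROS and GLS in mice; tumor growth scored as percent inhibition versus controls (+++ = 75-100%, ++ = 50-75%, ± = under 25%).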

[10] = system: P388; experiment: Antitumor activity against mouse P388 cells allografted in mouse assessed as survival at 0.4 mg/kg/day administered from day 1 to day 9; format: functional, organism-based; procedure, shortened: as §3
[11] = system: B16; experiment: Antitumor activity against mouse B16 cells allografted in B6D2F1 mouse assessed as increase in life span at 1.08 mg/kg/day, ip administered on day 1, 5 and 9 measured for 56 days relative to untreated control; format: functional; conditions: route intraperitoneal; procedure, shortened: as §2
[12] = Toxicity in ip dosed mouse allografted with mouse p388 cells administered from day 1 to day 9; format: organism-based; conditions: in vivo, read-out: MNTD; procedure, shortened: as §1
[13] = system: P388; experiment: Antitumor activity against mouse P388 cells allografted in mouse assessed as increase in life span at 9 mg/kg/day, ip after 1 day; format: functional; conditions: 24 h, route intraperitoneal; procedure, shortened: as §1
[14] = system: B16; experiment: Antitumor activity against mouse B16 cells allografted in B6D2F1 mouse assessed as increase in life span at 1.8 mg/kg/day, ip administered on day 1, 5 and 9 measured for 56 days relative to untreated control; format: functional; conditions: route intraperitoneal; procedure, shortened: as §2
[15] = system: P388; experiment: Antitumor activity against mouse P388 cells allografted in mouse assessed as increase in life span at 0.27 mg/kg/day, ip administered from day 1 to day 9 relative to untreated control; format: functional; conditions: route intraperitoneal; procedure, shortened: as §1
[16] = system: P388; experiment: Antitumor activity against mouse P388 cells allografted in mouse assessed as increase in life span at 6 mg/kg/day, ip after 1 day; format: functional; conditions: 24 h, route intraperitoneal; procedure, shortened: as §1
[17] = system: B16; experiment: Antitumor activity against mouse B16 cells allografted in B6D2F1 mouse assessed as mean survival time at 1.08 mg/kg/day, ip administered on day 1, 5 and 9 (reference value: 20.0 days); format: functional; conditions: route intraperitoneal; procedure, shortened: as §2
[18] = system: P388; experiment: Antitumor activity against mouse P388 cells allografted in mouse assessed as increase in life span at 2.7 mg/kg/day, ip after 1 day; format: functional; conditions: 24 h, route intraperitoneal; procedure, shortened: as §1
[19] = system: P388; experiment: Antitumor activity against mouse P388 cells allografted in mouse assessed as increase in life span at 0.4 mg/kg/day, ip administered from day 1 to day 9 relative to untreated control; format: functional; conditions: route intraperitoneal; procedure, shortened: as §1
[20] = Acute toxicity in rat; format: organism-based; conditions: in vivo
[21] = system: B16; experiment: Antitumor activity against mouse B16 cells allografted in B6D2F1 mouse assessed as mean survival time at 0.389 mg/kg/day, ip administered on day 1, 5 and 9 (reference value: 20.0 days); format: functional; conditions: route intraperitoneal; procedure, shortened: as §2
[22] = system: B16; experiment: Antitumor activity against mouse B16 cells allografted in B6D2F1 mouse assessed as mean survival time at 0.648 mg/kg/day, ip administered on day 1, 5 and 9 (reference value: 20.0 days); format: functional; conditions: route intraperitoneal; procedure, shortened: as §2
[23] = system: B16; experiment: Antitumor activity against mouse B16 cells allografted in B6D2F1 mouse assessed as increase in life span at 0.648 mg/kg/day, ip administered on day 1, 5 and 9 measured for 56 days relative to untreated control; format: functional; conditions: route intraperitoneal; procedure, shortened: as §2
[24] = system: B16; experiment: Antitumor activity against mouse B16 cells allografted in B6D2F1 mouse assessed as increase in life span at 3 mg/kg/day, ip administered on day 5, 9 and 13 measured for 56 days relative to untreated control; format: functional; conditions: route intraperitoneal; procedure, shortened: as §2
[25] = Toxicity in ip dosed mouse allografted with mouse P1534(J) cells administered from day 1 to day 9; format: organism-based; conditions: in vivo, read-out: MNTD
Procedure, shortened: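 P1534(J) leukemia implanted subcutaneously in mice. Sulfate salts given ip daily on days 1-9. Read-out was percent inhibition of tumor growth relative to untreated controls. The highest nontoxic dose was recorded.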

[26] = Antitumor activity against mouse P1534(J) cells allografted in mouse assessed as tumor growth inhibition at 0.35 mg/kg/day, ip administered from day 1 to day 9 relative to unreated control; format: functional; conditions: P1534J, route intraperitoneal, read-out: TGI
Procedure, shortened: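 P1534(J) leukemia implanted subcutaneously in mice; sulfate salts given ip on days 1-9. Read-out is percent inhibition of tumor growth versus untreated controls.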

[27] = Acute toxicity in ip dosed mouse; format: organism-based; conditions: in vivo
[28] = system: B16; experiment: Antitumor activity against mouse B16 cells allografted in B6D2F1 mouse assessed as increase in life span at 0.389 mg/kg/day, ip administered on day 1, 5 and 9 measured for 56 days relative to untreated control; format: functional; conditions: route intraperitoneal; procedure, shortened: as §2
[29] = system: B16; experiment: Antitumor activity against mouse B16 cells allografted in B6D2F1 mouse assessed as increase in life span at 1.08 mg/kg/day, ip administered on day 5, 9 and 13 measured for 56 days relative to untreated control; format: functional; conditions: route intraperitoneal; procedure, shortened: as §2
[30] = system: B16; experiment: Antitumor activity against mouse B16 cells allografted in B6D2F1 mouse assessed as increase in life span at 1.8 mg/kg/day, ip administered on day 5, 9 and 13 measured for 56 days relative to untreated control; format: functional; conditions: route intraperitoneal; procedure, shortened: as §2
[31] = system: B16; experiment: Antitumor activity against mouse B16 cells allografted in B6D2F1 mouse assessed as mean survival time at 1.8 mg/kg/day, ip administered on day 1, 5 and 9 (reference value: 20.0 days); format: functional; conditions: route intraperitoneal; procedure, shortened: as §2
[32] = system: B16; experiment: Antitumor activity against mouse B16 cells allografted in B6D2F1 mouse assessed as increase in life span at 3 mg/kg/day, ip administered on day 1, 5 and 9 measured for 56 days relative to untreated control; format: functional; conditions: route intraperitoneal; procedure, shortened: as §2
[33] = system: P388; experiment: Antitumor activity against mouse P388 cells allografted in mouse assessed as increase in life span at 0.9 mg/kg/day, ip administered from day 1 to day 9 relative to untreated control; format: functional; conditions: route intraperitoneal; procedure, shortened: as §1
[34] = system: B16; experiment: Antitumor activity against mouse B16 cells allografted in B6D2F1 mouse assessed as mean survival time at 0.648 mg/kg/day, ip administered on day 5, 9 and 13 (reference value: 20.0 days); format: functional; conditions: route intraperitoneal; procedure, shortened: as §2
[35] = system: B16; experiment: Antitumor activity against mouse B16 cells allografted in B6D2F1 mouse assessed as mean survival time at 3 mg/kg/day, ip administered on day 5, 9 and 13 (reference value: 20.0 days); format: functional; conditions: route intraperitoneal; procedure, shortened: as §2
[36] = system: B16; experiment: Antitumor activity against mouse B16 cells allografted in B6D2F1 mouse assessed as increase in life span at 0.389 mg/kg/day, ip administered on day 5, 9 and 13 measured for 56 days relative to untreated control; format: functional; conditions: route intraperitoneal; procedure, shortened: as §2
[37] = Antitumor activity against mouse Ridgeway osteogenic sarcoma cells allografted in mouse at 0.1 to 0.35 mg/kg/day, ip; format: functional; conditions: route intraperitoneal; procedure, shortened: as §4
[38] = system: B16; experiment: Antitumor activity against mouse B16 cells allografted in B6D2F1 mouse assessed as mean survival time at 1.08 mg/kg/day, ip administered on day 5, 9 and 13 (reference value: 20.0 days); format: functional; conditions: route intraperitoneal; procedure, shortened: as §2
[39] = system: B16; experiment: Antitumor activity against mouse B16 cells allografted in B6D2F1 mouse assessed as mean survival time at 1.8 mg/kg/day, ip administered on day 5, 9 and 13 (reference value: 20.0 days); format: functional; conditions: route intraperitoneal; procedure, shortened: as §2
[40] = Antitumor activity against mouse Ridgeway osteogenic sarcoma cells allografted in mouse at 1 to 2 mg/kg/day, ip; format: functional; conditions: route intraperitoneal; procedure, shortened: as §4
[41] = Antitumor activity against mouse Gardner lymphosarcoma cell allografted in mouse at 1.0 to 2.0 mg/kg/day, ip; format: functional; conditions: route intraperitoneal; procedure, shortened: as §4

## CC[C@]1(O)C[C@@H]2CN(CCc3c([nH]c4ccccc34)[C@@](C(=O)OC)(c3cc4c(cc3OC)N(C)[C@H]3[C@@](O)(C(=O)OC)[C@H](OC(C)=O)[C@]5(CC)C=CCN6CC[C@]43[C@@H]65)C2)C1.O=S(=O)(O)O [VINBLASTINE SULFATE]
[1]
  ILS at 0.6 mg/kg/day: > 263%
[2]
  ILS at 4 mg/kg/day: 95%
[3]
  MST: 22.5 days
[4]
  ILS at 0.648 mg/kg/day: 40%
[5]
  MTD at 24 h: 9 mg/kg/day
[6]
  Activity: inactive
[7]
  MST: 40.5 days
[8]
  Activity: inactive
[9]
  TGI: <25%
[10]
  Activity: inactive
[11]
  ILS at 1.08 mg/kg/day: 78%
[12]
  MTD: 0.9 mg/kg/day
[13]
  ILS at 9 mg/kg/day: 127%
[14]
  ILS at 1.8 mg/kg/day: 92%
[15]
  ILS at 0.27 mg/kg/day: 131%
[16]
  ILS at 6 mg/kg/day: 109%
[17]
  MST: 35.5 days
[18]
  ILS at 2.7 mg/kg/day: 81%
[19]
  ILS at 0.4 mg/kg/day: 72%
[20]
  LD50: 2.9 mg/kg
[21]
  MST: 32 days
[22]
  MST: 33.5 days
[23]
  ILS at 0.648 mg/kg/day: 68%
[24]
  ILS at 3 mg/kg/day: 62%
[25]
  MTD: 0.35 mg/kg/day
[26]
  inhibition in vivo at 0.35 mg/kg/day: 54%
[27]
  LD50: 10 mg/kg
[28]
  ILS at 0.389 mg/kg/day: 60%
[29]
  ILS at 1.08 mg/kg/day: 39%
[30]
  ILS at 1.8 mg/kg/day: 25%
[31]
  MST: 38.5 days
[32]
  ILS at 3 mg/kg/day: 102%
[33]
  ILS at 0.9 mg/kg/day: 109%
[34]
  MST: 28 days
[35]
  MST: 32.5 days
[36]
  ILS at 0.389 mg/kg/day: 12%
[37]
  TGI: <25%
[38]
  MST: 27.5 days
[39]
  MST: 25 days

## CC[C@]1(O)C[C@@H]2C[C@H](c3cc4c(cc3OC)N(C)[C@H]3[C@@](O)(C(=O)NN)[C@H](O)[C@]5(CC)C=CCN6CC[C@]43[C@@H]65)c3[nH]c4ccccc4c3CCN(C2)C1
[40]
  TGI: <25%
[41]
  TGI: <25%

Source: ChEMBL document CHEMBL3272325, “Structure-activity relationships of dimeric Catharanthus alkaloids. 1. Deacetylvinblastine amide (vindesine) sulfate” (J Med Chem, 1978)
